Assay: Toxicity liver stage against HepG2, at 10uM
Format: cell-based
Parameters: test concentration 10 uM, cell line HepG2-A16-CD81EGFP
Details: human, HepG2-A16-CD81EGFP cells; read-out: INHIBITION
In short: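 Uninfected HepG2-A16-CD81EGFP cells, 3 × 10^3 per well, 1536-well, plated on prespotted compound at 10 μM final, parasite-free screening media added to match infected plates; puromycin 10 μM positive, DMSO 0.5% negative; run in parallel with 48 h PbLuc assay at 37 °C, 5% CO2; viability by CellTiter-Glo luminescence, normalized to controls.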

Structure (SMILES) | cytotoxicity at 10 µM [%]
CCC1(CC)C(=O)NC(=O)N/C1=N/c1cccc(OC)c1 | -51.8
CC(=O)Nc1nc(-c2ccccc2)c[nH]1 | -1
CC1(C)[C@H](Cc2cc(CO)on2)C[C@@H]1NCc1ccc(CO)o1 | -12.4
CC(C)NC(=O)N1C[C@@H](F)[C@@H](OCc2nc3ccccc3o2)C1 | 8.16
CCCOc1ccc(CC2=NC(C)(CO)CO2)cc1 (stereo not given) | 24.8
CC(C)n1ccc2ccc(C(=O)NC3CN4CCC3CC4)cc21 (stereo not given) | -57.4
O=C1CCCN1C(CNS(=O)(=O)C1CC1)Cc1cccc(F)c1 (stereo not given) | 1.49
Cc1nsc(C(=O)NCCCc2ccccc2)n1 | -0.449
CC(=O)Nc1ccc2c(c1)C1(CCOCC1)C(=O)N2c1ccsc1 | 5.56
Cc1ccc(CC(=O)N2CC[C@@H]3NC(=O)CC[C@@H]32)cc1 | 1.49
CN(C)CCN1CCOC2(CCN(c3nccs3)CC2)c2ccccc21 | -1.99
CC(C)CN1CCC2(Cc3ccccc3NC2=O)C1 (stereo not given) | 6.86
CCOc1cc(CNCCCn2ccnc2)cc(Cl)c1OCC | 1.82
CCN1CCCC1CNCc1cc2cc3c(cc2[nH]c1=O)OCCO3 (stereo not given) | 5.07
Cc1cc(N2CCC(c3n[nH]c4nccnc34)CC2)ncn1 | -25.6
C[C@H](NC(=O)C1CCCC1)c1nc2cc(-c3ccc(F)cc3)ncn2n1 | -10.9
COCC(=O)N1CCC(C(=O)c2cc(C)cnc2N)CC1 | 0.353
NC(=O)CN1CCCC(c2cncc(Nc3ncccn3)n2)C1 (stereo not given) | -2.61
CCS(=O)(=O)N1CCC(C(=O)NC(Cc2ccsc2)c2nccs2)CC1 (stereo not given) | -2.72
C[C@]1(O)CN(CCO)CC[C@@H]1Oc1cccc(F)c1 | -6
Cc1ncsc1-c1nnc(C2CCN(Cc3ccccc3F)CC2)o1 | -10.2
CC(=O)NC[C@]1(O)CCN(C(=O)c2ccc3c(c2)OCO3)C[C@H]1O | -9.91

Structure (SMILES) | cytotoxicity at 10 µM [%]
Cc1ccc(N2CCC(Nc3ccc4nnc(C)n4n3)CC2)nc1 | 8.56
COCCN(Cc1ccccn1)C(=O)CC1OCCc2ccsc21 (stereo not given) | -39
COc1ccccc1OCCNS(=O)(=O)N1CCOCC1 | 9.37
COc1ccc(C(C)=O)cc1CN1CCn2cccc2C1C (stereo not given) | -6.62
CNC(=O)c1ccc(CN(C)c2ccc(C(F)(F)F)cn2)cc1 | 6.71
CCCn1nc2c(cc1=O)CN(Cc1ccccn1)CC2 | 1.53
CC(C)(O)CN1CCN(C(=O)c2cnn(-c3ccccc3F)c2)CC1 | -3.8
c1cnc2nc(N3CCCC3c3nnc4n3CCCCC4)ccc2n1 (stereo not given) | 4.21
CCCc1noc(CS(=O)(=O)CC(=O)NC(C)CCC)n1 (stereo not given) | 3.22
Cc1noc(C)c1CC(=O)NCC(C(C)C)N1CCOCC1 (stereo not given) | -42.7
OCc1cc2ccccc2nc1NCC1(O)CCC1 | -46.9
CN(Cc1ccc(Cl)s1)C(=O)Nc1ccc(N(C)C)nc1 | -1.73
CCN(C(=O)CCOC)C(c1ccc(Cl)cc1)c1ccccn1 (stereo not given) | 1.88
COc1ccc(C)cc1CC(=O)NC(CC(=O)O)c1ccc(F)cc1 (stereo not given) | 7.66
CC(C)COC(C)C(=O)NCc1ccc(Cn2ccnc2)cc1 (stereo not given) | -2.65
c1cnnc(N2CCCC(NCc3nc(C4CC4)no3)C2)c1 (stereo not given) | -14.6
COCCN(C)C(=O)Nc1ccc2c(ccn2CCOC)c1 | -3.83
Cc1ccc(N2CCc3ncnc(C4CC4)c3CC2)nn1 | -85
CCN(CC)C(=O)c1nc2c(s1)CCN(C(=O)Nc1ccccc1)CC2 | 12
CCN(CC)Cc1cc(=O)n2c(n1)CN(C(=O)c1ccc[nH]1)CCC2 | -112
CC(=O)N1CCC2(CC1)c1ncc(-c3cccnc3)n1CCN2C | -94
CN(Cc1cncnc1)[C@H]1CN(C(=O)c2ccc[nH]2)[C@@H]2CCCO[C@@H]21 | -107

Structure (SMILES) | cytotoxicity at 10 µM [%]
CN1CCN(Cc2cnc3n2CCN(C(=O)c2ccoc2)C3)CC1 | -80.7
COC(=O)CCC(=O)N1CCC2(CN(Cc3cccc(Cl)c3)C2)C1 | -62.4
O=C(Cc1ccc(F)cc1)N1CCn2c(Cn3cncn3)cnc2C1 | -67.3
COCC1CN(C(=O)CC2Cc3ccccc3C2)Cc2c1cnn2C (stereo not given) | -75.4
Cc1ncc2c(c1-c1noc(-c3cscn3)n1)CCNC2 | -3.37
CCc1cnc(N)nc1NCCc1ccc(OC)cc1OC | 3.29
Cn1ncc(N2CCC(CNC3Cc4ccccc4C3)C2)cc1=O (stereo not given) | -6
Cc1cc(C(=O)N(C)Cc2ccccc2OCC(C)C)cc(=O)[nH]1 | 8.45
COCCC1(C(=O)O)CCCN(C(=O)c2cc(Cl)ccc2F)C1 (stereo not given) | -2.79
O=C(Cc1c[nH]c(=O)[nH]c1=O)N1CCC2(CCC(=O)N(C3CC3)C2)CC1 | -44.5
O=S1(=O)C[C@@H]2[C@H](C1)N(Cc1cc(F)cc(Cl)c1)CCN2CCO | -4.71
Cc1noc(CN(C)CC2CCCN(CCc3ccc(Cl)cc3)C2)n1 (stereo not given) | 3.76
CCn1ccnc1-c1nccn1-c1ccccc1CN1CCOCC1 | 14.1
N[C@@H]1c2ccccc2C2(CCN(c3cc(C(F)(F)F)ccn3)CC2)[C@H]1O | 0.106
Cc1cc(C(=O)N2C[C@H]3CCC[C@@]3(CO)C2)c2ccc(F)cc2n1 | 5.78
CC(c1ccncn1)N(C)Cc1cc2cc3c(cc2[nH]c1=O)OCO3 (stereo not given) | 9.83
COc1cccc(NC(=O)NCC2CCCN(C3CCOCC3)C2)c1 (stereo not given) | -2.48
CC(c1ccc(F)cc1)n1ccnc1-c1cc2n(n1)CCCNC2 (stereo not given) | 2.36
c1ccc2c(c1)CCN(c1nc(-c3ccncc3)nc3c1CCNC3)C2 | 37.3
COc1nc2c(cc1C(=O)N1CCCOC(Cn3cccn3)C1)CCC2 (stereo not given) | -52.1
O=C1NC(c2cccnc2)=NC12CCN(CCCc1ccccc1)CC2 | 1.68
Cc1cnc(NCc2csc(C(C)C)n2)nc1-c1cnn(C)c1 | 2.83

Structure (SMILES) | cytotoxicity at 10 µM [%]
Cc1cc2nc(C(C)C)cc(N(C)CC3CCCN(CCO)C3)n2n1 (stereo not given) | 7.52
Cc1ccc(C(=O)N(C)CCCc2cnn(C)c2)cc1N1CCNC1=O | -4.39
CCC(NC(=O)C1CCN(S(C)(=O)=O)CC1)c1ccc(C)c(C)c1 (stereo not given) | -8.06
CCc1ccccc1OCCN(C)C(=O)CN1CCCC1 | -50.4
COCc1cc(NCCCSc2nnc(C)s2)ncn1 | 11.6
Cc1c[nH]c(CN(C)C(C(=O)O)c2c(F)cccc2OC(C)C)n1 (stereo not given) | -50.6
CCCc1nc(C)cc(N2CCNC(C(=O)NCc3cccnc3)C2)n1 (stereo not given) | -7
COc1cc(CN2CCN(c3cccc(OC)c3)C(=O)C2)cc(OC)c1 | -11.7
CCC(=O)N1CCc2nc3cc(OC)c(OC)cc3c(=O)n2CC1 | 2.65
O=C(O)CCc1cccc(C2CCCN2Cc2ccc(F)c(F)c2)n1 (stereo not given) | -5.25
CCc1nc(C)c(C(=O)NCCNC(=O)c2cccs2)s1 | -1.45
O=C(CN1CCC(c2ccnn2CCO)CC1)NCc1ccco1 | 1.68
CNc1snc(C)c1C(=O)N1CCCC(n2cc(C)cn2)C1 (stereo not given) | -3.42
COc1ncccc1NC(=O)N(Cc1ccc(C)o1)C1CC1 | -1.83
c1ncn(CC2CN(Cc3csc(C4CCCC4)n3)CCO2)n1 (stereo not given) | -8.55
Cc1ccc(Oc2ccc(NC(=O)NCC3CCOC3)cn2)cc1C (stereo not given) | -5.28
Cc1cnn(C2CCCN(C(=O)c3cc(C4CC4)on3)C2)c1 (stereo not given) | -11.4
COCCNC(=O)Nc1ccc(-n2cncn2)c(F)c1 | -0.0868
CC(NC(=O)NCCCc1n[nH]c(N)c1C#N)c1cccs1 (stereo not given) | -6.8
Cc1cnn(CC2CCCCN2Cc2nc(N)c3ccccc3n2)c1 (stereo not given) | -7.21
CCCc1nc(CN2CCOC(CNc3cccnn3)C2)cs1 (stereo not given) | -6.71
Cc1cnn(CC2CN(Cc3nc4ccccc4nc3C)CCO2)c1 (stereo not given) | -4.02

Structure (SMILES) | cytotoxicity at 10 µM [%]
c1csc(-c2noc(C3CNC3)n2)c1 | -5.39
Cc1noc([C@@H]2C[C@H]3OCC[C@H]3N(Cc3cc(C)c(C)o3)C2)n1 | -72.2
CC1CCCCN1C(=O)c1nc2c(n1C(C)C)CCN(C)C2 (stereo not given) | 18.2
O=C1N(c2ccsc2)CCC12CCCN(CC1CC1)C2 (stereo not given) | -79.4
N#Cc1ccc(N2CCC3(CC2)CC(OCc2cccnc2)CO3)cc1 (stereo not given) | 38.8
CS(=O)(=O)N1CCC2(CCN(C(=O)c3cccnc3)CC2)C1 | 3.59
CCS(=O)(=O)N1Cc2[nH]nc(COCc3cccnc3)c2C1 | 11.9
COCC1CC2(CCN(c3cc(OC)ncn3)CC2)CN1C(C)C (stereo not given) | -108
COCCNC(=O)[C@H]1C[C@@H]2CCN(CCc3ccccc3)C[C@H]2O1 | -70.3
CC(C)n1nc(CN2CCCC2)c2c1CN(CC1CC1)CC2 | 2.53
CCOCC1CN(C2CCCC2)Cc2cnn(CC3CCOCC3)c21 (stereo not given) | -9.13
N#Cc1cccc(CN2CCn3cc(Cn4cccn4)nc3C2)c1 | -0.501
CN1CCN(c2ncc3c(c2C(=O)O)CCN(C2CCOC2)C3)CC1 (stereo not given) | 6.96
O=C([C@H]1C[C@H]2OCC[C@H]2N(Cc2ccccc2F)C1)N1CCCCO1 | -72.2
O=C(CCC1CCCC1)N1CCCC(c2ncc3c(n2)CCNC3)C1 (stereo not given) | -23
Cc1ccc(CNCc2ccc(N3CCC(CO)CC3)nc2)c(C)c1 | 1.37
Cc1cnc(N2CCC3(CC2)CN(Cc2cccs2)CCO3)nc1 | 16.2
Fc1cnc(N2CCn3c(CN4CCCC4)nnc3C2)nc1 | -145
CC(C)OCc1ncn2c1CN(Cc1ccoc1)CCC2 | -75.7
CC1N(c2cnn(C)c2)C(=O)COC12CCN(c1ncccn1)CC2 (stereo not given) | 0.952
O=C(Nc1ccccc1)[C@H]1C[C@H]2CN(Cc3cccnc3)C[C@@H]1O2 | -80
CC(C)CN1C[C@@H]2C[C@H](C(=O)NCc3cccnc3)[C@H](C1)O2 | 2.5

From ChEMBL document CHEMBL4513216, “Probing the Open Global Health Chemical Diversity Library for Multistage-Active Starting Points for Next-Generation Antimalarials” (ACS Infect Dis, 2020)
